Published values gathered from unrelated publications.
Lines come from different studies, so protocols differ.

SMILES	assay	system	setting	endpoint	result
C[C@H]1O[C@@H](O[C@H]2[C@@H](O)C[C@H](O[C@H]3[C@@H](O)C[C@H](O[C@H]4CC[C@@]5(C)[C@H](CC[C@@H]6[C@@H]5C[C@@H](O)[C@]5(C)[C@@H](C7=CC(=O)OC7)CC[C@]65O)C4)O[C@@H]3C)O[C@@H]2C)C[C@H](O)[C@@H]1O	–	Caco-2	10 µM, 2 h, pH 7.4	efflux ratio	8.9
CC(C)CC(=O)OC[C@H]1O[C@@](C#N)(c2ccc3c(N)ncnn23)[C@H](O)[C@@H]1O	general toxicity	beagle dog	oral, multiple doses	NOAEL	100 mg/kg/day
COc1cc(C(=O)c2nc(-c3cccc4[nH]ccc34)c[nH]2)cc(OC)c1OC	–	male CD-1 mouse, plasma	intraperitoneal, 15 mg/kg	Tmax	8.4 min
O=c1c2cc(Cl)c(CO)cc2[nH]c(=S)n1Cc1cccnc1	–	Caco-2	10 µM, 90 min, pH 7.4	efflux ratio	~2
CC(=O)c1c(C)c2cnc(Nc3ccc(C4CCN(CCS(C)(=O)=O)CC4)cn3)nc2n(C2CCCC2)c1=O	–	Caco-2	10 µM	efflux ratio	0.96
Cc1[nH]c(C)c(S(=O)(=O)Nc2ccc(S(F)(F)(F)(F)F)cc2)c1C(=O)N1CCC(F)(F)C1	–	mouse, brain	intraperitoneal, 40 mg/kg	Tmax	120 min
CC(C)NCC(O)COc1cccc2ccccc12 (stereo not shown)	–	Caco-2	10 µM, 2 h, pH 7.4	efflux ratio	0.7
O=c1c2cc(Cl)c(CO)cc2[nH]c(=S)n1Cc1cncnc1	–	Caco-2	10 µM, 90 min, pH 7.4	efflux ratio	~2
CCOC(=O)c1c(NC(=O)CNC(C)C)sc2c1CCCCC2	–	male mouse, brain	intraperitoneal, 100 mg/kg, single dose	Tmax	30 min
N=C(N)NCCC[C@H](NC(=O)[C@H](Cc1ccccc1)NC(=O)[C@H](CCC(N)=O)NC(=O)OCc1ccccc1)C(=O)c1nccs1	–	female C57BL/6 mouse, plasma	intravenous, 5 mg/kg	Tmax	5 min
